Measured values: PubChem BioAssay AID624165 (Southern Research Specialized Biocontainment Screening …, 2012)
Calls of active or inactive are those of the source.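 The calls were made as follows: active = inhibition of 30% or more at any tested concentration; inactive = the rest.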

tested on: Plasmodium falciparum M18 aspartyl aminopeptidase (PfM18AAP); assay: PFM18AAP inhibitors, dose response, selectivity assay for PFM1AAP inhibitor project, biochemical, QFRET, H-Glu-NHMec substrate, set 3 (AID 624165); settings: Recombinant PfM18AAP, H-Glu-NHMec fluorogenic cleavage; series mostly up to 100 µM
Procedure, shortened: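 System: Purified recombinant PfM18AAP, M18 aspartyl aminopeptidase of Plasmodium falciparum | Input: Enzyme 5 µg/mL | Medium: pH 7.5 Tris, 2 mM CoCl2 | Incubation: Reaction 90 min, room temperature | Measured by: Fluorescence, excitation 370 nm, emission 460 nm | Control set: no-enzyme background wells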

outcome, inactive:
O=C(NCc1cccc(F)c1)C1CCN(S(=O)(=O)c2cc(Br)c(Br)s2)CC1
O=C(NCc1cccc(F)c1)C1CCN(S(=O)(=O)c2ccc(Br)cc2)CC1
O=C(NCc1ccc2c(c1)OCO2)C1CCN(S(=O)(=O)c2ccc(Br)s2)CC1
O=C(NCc1ccc(F)cc1)C1CCN(S(=O)(=O)c2cc(Br)c(Br)s2)CC1
O=C(NCc1cccc(F)c1)C1CCN(S(=O)(=O)c2sccc2Br)CC1
O=C(NCc1ccccc1F)C1CCN(S(=O)(=O)c2cc(Br)c(Br)s2)CC1
O=C(NCc1cccc(F)c1)C1CCN(S(=O)(=O)c2ccc(Cl)s2)CC1
O=C(Nc1ccc2c(c1)OCO2)C1CCN(S(=O)(=O)c2ccc(Br)s2)CC1
O=C(NCc1ccc2c(c1)OCO2)C1CCN(S(=O)(=O)c2ccc(Cl)s2)CC1
O=C(NCCc1ccc2c(c1)OCO2)C1CCN(S(=O)(=O)c2sccc2Br)CC1
O=C(NCc1ccc2c(c1)OCO2)C1CCN(S(=O)(=O)c2ccc(Br)cc2)CC1
O=C(NCc1cccc(F)c1)C1CCN(S(=O)(=O)c2ccc(Br)s2)CC1
O=C(NCc1ccc2c(c1)OCO2)C1CCN(S(=O)(=O)c2sccc2Br)CC1
O=C(NCc1ccc(F)cc1)C1CCN(S(=O)(=O)c2ccc(Cl)s2)CC1
O=C(NCc1ccccc1F)C1CCN(S(=O)(=O)c2sccc2Br)CC1
O=C(NCCc1ccc2c(c1)OCO2)C1CCN(S(=O)(=O)c2ccc(Br)cc2)CC1
O=C(NCc1ccc(F)cc1)C1CCN(S(=O)(=O)c2ccc(Br)s2)CC1
O=C(NCc1ccc(F)cc1)C1CCN(S(=O)(=O)c2ccc(Br)cc2)CC1
O=C(NCCc1ccc2c(c1)OCO2)C1CCN(S(=O)(=O)c2cc(Br)c(Br)s2)CC1
O=C(Nc1ccc2c(c1)OCO2)C1CCN(S(=O)(=O)c2sccc2Br)CC1
O=C(NCc1ccc2c(c1)OCO2)C1CCN(S(=O)(=O)c2cc(Br)c(Br)s2)CC1
O=C(Nc1ccc2c(c1)OCO2)C1CCN(S(=O)(=O)c2ccc(Cl)s2)CC1
O=C(Nc1ccc2c(c1)OCO2)C1CCN(S(=O)(=O)c2ccc(Br)cc2)CC1
O=C(NCc1ccc(F)cc1)C1CCN(S(=O)(=O)c2sccc2Br)CC1
O=C(NCc1ccccc1F)C1CCN(S(=O)(=O)c2ccc(Br)s2)CC1
O=C(NCCc1ccc2c(c1)OCO2)C1CCN(S(=O)(=O)c2ccc(Br)s2)CC1
O=C(NCc1ccccc1F)C1CCN(S(=O)(=O)c2ccc(Br)cc2)CC1
O=C(NCCc1ccc2c(c1)OCO2)C1CCN(S(=O)(=O)c2ccc(Cl)s2)CC1
O=C(NCc1ccccc1F)C1CCN(S(=O)(=O)c2ccc(Cl)s2)CC1
O=C(Nc1ccc2c(c1)OCO2)C1CCN(S(=O)(=O)c2cc(Br)c(Br)s2)CC1
